Assay [1] has as its system DLD-1. Briefly: Inhibition of chymotrypsin-like activity of 20S proteasome in human DLD1 cells transfected with 4Ub-Luc gene using Succinyl-Leu-Leu-Val-Tyr-AMC as substrate at 20 uM after 6 hrs by spectrofluorometric analysis. Type of assay: cell-based. Put shortly:
(§1)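 Stably transfected DLD-1 4Ub-Luc cells seeded at 10⁴ cells/well, exposed to compound or solvent for 6 h, then incubated a further 30 min in reaction buffer (30 mM Tris–HCl pH 7.5, 1 mM ATP) with an activity-specific fluorogenic substrate; cellular proteasome activity read by fluorescence. Cells grown in MEM with 5% heat-inactivated serum.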

In assay [2] the test system is DLD-1. Briefly: Inhibition of peptide-glutamyl-peptide-hydrolyzing activity of 20S proteasome in human DLD1 cells transfected with 4Ub-Luc gene using Z-Leu-Leu-Glu-AMC as substrate at 40 uM after 6 hrs by spectrofluorometric analysis. Type of assay: cell-based. Put shortly:
as §1

For assay [3], the system named is DLD-1. Kind of assay: Inhibition of 20S proteasome in human DLD1 cells transfected with 4Ub-Luc gene assessed as bioluminescence induction factor at 5 uM after 8 hrs by luciferase reporter gene assay relative to epoxomicin. Type of assay: cell-based. Put shortly:
(§2)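 Stably transfected DLD-1 cells expressing 4Ub-Luc reporter, cultured in MEM with 5% heat-inactivated serum. Seeded at 10⁴ cells/well and treated with compound or solvent for 8 h. Luciferase activity in lysates read by luminometer. Induction factor = signal of treated over untreated cells, normalised to epoxomicin at 10^-7 M run in parallel (set to 100). IF ≥10 counted active.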

Assay [4] can be described thus: Inhibition of peptide-glutamyl-peptide-hydrolyzing activity of 20S proteasome in human DLD1 cells transfected with 4Ub-Luc gene using Z-Leu-Leu-Glu-AMC as substrate after 6 hrs by spectrofluorometric analysis. Type of assay: cell-based. As to conditions: dld-1. Put shortly:
(§3)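 DLD-1 4Ub-Luc cells seeded at 10⁴ cells/well, exposed to compound or solvent for 6 h, then 30 min in reaction buffer (30 mM Tris–HCl pH 7.5, 1 mM ATP). Chymotrypsin-like and PGPH activities read with specific fluorogenic substrates.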

The nature of assay [5]: Inhibition of chymotrypsin-like activity of 20S proteasome in human DLD1 cells transfected with 4Ub-Luc gene using Succinyl-Leu-Leu-Val-Tyr-AMC as substrate after 6 hrs by spectrofluorometric analysis. Type of assay: cell-based. The note with it: dld-1. Put shortly:
as §3

For assay [6], the system named is DLD-1. Briefly: Inhibition of 20S proteasome in human DLD1 cells transfected with 4Ub-Luc gene assessed as bioluminescence induction factor at 0.1 uM after 8 hrs by luciferase reporter gene assay relative to epoxomicin. Type of assay: cell-based. A digest of the protocol:
as §2
For orientation: In a reporter assay the amount or activity of a reporter protein is the signal.

The test system of assay [7] is DLD-1. Kind of assay: Inhibition of 20S proteasome in human DLD1 cells transfected with 4Ub-Luc gene assessed as bioluminescence induction factor at 1 uM after 8 hrs by luciferase reporter gene assay relative to epoxomicin. Type of assay: cell-based. A digest of the protocol:
as §2

Assay [8] in a line: Cytotoxicity against human WM266.4 cells after 72 hrs by ATPlite assay. Type of assay: functional, cell-based. The note with it: WM 266-4, 72 h. A digest of the protocol: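 WM-266-4 metastatic melanoma cells grown in DMEM with 10% fetal calf serum, 2 mM L-glutamine, fungizone and penicillin–streptomycin at 37 °C, 5% CO2. Seeded at 3 × 10⁴ cells/ml, left 24 h, then exposed to increasing compound concentrations for 72 h. Viability read as ATP level (ATPlite). IC50 from nonlinear sigmoidal fit with variable Hill slope; mean of two independent experiments.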
For orientation: Cellular ATP, detected with luciferase, serves as a proxy for viable cell number.

Assay [9] has as its system DLD-1. Briefly: Inhibition of 20S proteasome activity in human DLD1 cells transfected with 4Ub-Luc gene assessed as bioluminescence induction factor at 10 uM after 8 hrs by luciferase reporter gene assay relative to epoxomicin. Type of assay: cell-based. Put shortly:
as §2

The test system of assay [10] is DLD-1. Kind of assay: Inhibition of 20S proteasome in human DLD1 cells transfected with 4Ub-Luc gene assessed as bioluminescence induction factor at 0.5 uM after 8 hrs by luciferase reporter gene assay relative to epoxomicin. Type of assay: cell-based. A digest of the protocol:
as §2

Active and inactive are the calls of the source. No cut-off for these calls is given here.

As for `C[C@]12C(=O)C=CCC1=CC[C@@H]1[C@@H]2CC[C@]2(O)C(=O)O[C@@]3(C)[C@H]4C[C@]5(C)[C@@H](CO[C@@]16O[C@@]32[C@H]5C6=O)C(=O)O4`, the inhibition result in the assay with DLD-1 [1] and with DLD-1 [2] was “Active” in each case. Also, the fold change (FC) in the assay on DLD-1 [3] is 19.
Take `CC(C)C[C@H](NC(=O)[C@H](Cc1ccccc1)NC(=O)c1cnccn1)B(O)O` [BORTEZOMIB]: the IC50 in assay [4] came to 0.9 nM; in assay [5], 0.2 nM; in assay [8] it was 35 nM. In addition, the figures for the fold change (FC) in the assay with DLD-1 [6] and in the assay with DLD-1 [7] were 133 and 117, respectively.
Consider `CC[C@H](C)[C@H](NC(=O)[C@H]([C@@H](C)CC)N(C)C(C)=O)C(=O)N[C@H](C(=O)N[C@@H](CC(C)C)C(=O)[C@@]1(C)CO1)[C@@H](C)O` [EPOXOMYCIN], for which the IC50 in assay [4] amounted to 60 nM; in assay [5], 6 nM; in assay [8] it was 4.8 nM. Also, the fold change (FC) in the assay with DLD-1 [6] came to 100; in the assay on DLD-1 [7], 112.
As to `CC(=O)N[C@@H](CSC(=O)[C@]1([C@@H](O)C(C)C)NC(=O)[C@H](C)[C@@H]1O)C(=O)O` [LACTACYSTIN], the IC50 in [4] turned out to be 300 nM; in assay [5] it was 70 nM. Moreover, the fold change (FC) amounted to 6.2 in the assay on DLD-1 [6], 72 in the assay with DLD-1 [7], 93 in the assay with DLD-1 [9] and 106 in the assay with DLD-1 [3].
With `C=C(C(=O)[C@H](O)[C@@H](C)[C@H]1[C@@H](OC(C)=O)C[C@@]2(C)[C@@H]3CC[C@H]4[C@H](C)C(=O)C=C[C@@]45C[C@@]35CC[C@]12C)[C@@H](C)COC(C)=O`, the IC50 in assay [4] stood at 45000 nM; in assay [5] it was 31000 nM; in assay [8], 990 nM. Also, the fold change (FC) in the assay on DLD-1 [7] came out at 26; in the assay on DLD-1 [9], 6; with DLD-1 [3], 29; with DLD-1 [10], 1.7.

The term IC50 denotes the concentration that gives 50% inhibition. The low end stands for inhibition by little substance, the high end for a need for much substance.

Values taken from ChEMBL document CHEMBL1938254, “Semisynthetic neoboutomellerone derivatives as ubiquitin-proteasome pathway inhibitors” (Bioorg Med Chem, 2012).
